Measurements: ChEMBL document CHEMBL4007513, “Synthesis and Biological Evaluation of the First Triple Inhibitors of Human Topoisomerase 1, Tyrosyl-DNA Phosphodiesterase 1 (Tdp1), and Tyrosyl-DNA Phosphodiesterase 2 (Tdp2)” (J Med Chem, 2017)
Active and inactive are the calls of the source. The rule behind the calls is not given here.

What was measured:
[1] = test system: SN12C; assay: Cytotoxicity against human SN12C cells after 48 hrs by SRB assay; format: functional
Procedure, shortened: (§1)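 NCI-60 human cancer cell line screen. Five-concentration testing across 0.01 to 100 μM, done only for compounds selected from a one-concentration preliminary test. Read-out was GI50.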

[2] = test system: HOP-62; assay: Cytotoxicity against human HOP62 cells after 48 hrs by SRB assay; format: functional; settings: for GI50: HOP-62, 48 h; procedure, shortened: as §1
[3] = biological target: Tyrosyl-DNA phosphodiesterase 1 (Homo sapiens, UniProt Q9NUW8); assay: Inhibition of recombinant Tdp1 (unknown origin) assessed as decrease in hydrolysis of phosphodiester linkage between tyrosine residue and the 3' end of 5'-[32P]-DNA after 15 mins by PAGE analysis
Tyrosyl-DNA phosphodiesterase 1, sequence (Q9NUW8 whole entry): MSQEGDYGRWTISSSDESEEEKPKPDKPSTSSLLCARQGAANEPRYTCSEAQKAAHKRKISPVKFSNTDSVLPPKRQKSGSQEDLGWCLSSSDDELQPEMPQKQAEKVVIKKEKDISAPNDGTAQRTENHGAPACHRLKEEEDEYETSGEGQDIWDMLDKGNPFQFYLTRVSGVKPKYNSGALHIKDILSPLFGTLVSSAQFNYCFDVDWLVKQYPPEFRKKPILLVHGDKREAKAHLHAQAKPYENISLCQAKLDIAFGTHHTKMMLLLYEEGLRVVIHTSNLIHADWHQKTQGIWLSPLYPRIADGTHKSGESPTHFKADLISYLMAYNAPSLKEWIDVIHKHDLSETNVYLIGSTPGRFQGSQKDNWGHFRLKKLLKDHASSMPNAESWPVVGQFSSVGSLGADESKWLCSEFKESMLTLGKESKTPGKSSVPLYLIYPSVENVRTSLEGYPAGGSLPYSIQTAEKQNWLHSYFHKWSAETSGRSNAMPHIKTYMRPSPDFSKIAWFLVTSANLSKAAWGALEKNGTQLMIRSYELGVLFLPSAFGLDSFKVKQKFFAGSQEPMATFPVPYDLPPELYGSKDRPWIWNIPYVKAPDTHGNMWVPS
Procedure, shortened: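 The substrate was 5′-32P single-stranded oligo N14Y carrying a 3′-phosphotyrosine, at 1 nM, with 10 pM recombinant Tdp1. Products were run on 16% denaturing PAGE with phosphorimaging.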

[4] = test system: OVCAR-3; assay: Cytotoxicity against human OVCAR3 cells after 48 hrs by SRB assay; format: functional; settings: for GI50: OVCAR-3, 48 h; procedure, shortened: as §1
[5] = test system: MCF7; assay: Cytotoxicity against human MCF7 cells after 48 hrs by SRB assay; format: functional; settings: for GI50: MCF7, 48 h; procedure, shortened: as §1
[6] = test system: SF-539; assay: Cytotoxicity against human SF539 cells after 48 hrs by SRB assay; format: functional; settings: for GI50: SF-539, 48 h; procedure, shortened: as §1
[7] = test system: PBMC; assay: Induction of DNA damage in human PBMC assessed as formation of gamma-H2AX foci at 100 to 1000 nM after 2 hrs by DAPI staining-based confocal microscopy; format: cell-based; settings: 1 µM
Procedure, shortened: (§2)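 Freshly purified human PBMCs (from healthy donors) or CCRF-CEM leukemia cells were used at 2 mil/mL in RPMI 1640 with 10% FBS, penicillin and streptomycin. Cells were dosed at 100 nM and 1 μM for 2 h at 37 °C. They were then fixed in 2% paraformaldehyde, cytospun and blocked in 5% BSA. Staining used anti-γ-H2AX with an Alexa 488 secondary and DAPI, and foci were imaged by confocal microscopy.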

[8] = biological target: T1, Tyrosyl-DNA phosphodiesterase 2 (Homo sapiens, UniProt O95551); assay: (§3) Inhibition of recombinant human Tdp2 assessed as decrease in alpha 32P-cordycepin-3'-labeled DNA breaks after 15 mins by PAGE analysis
T1 sequence (O95551 whole entry): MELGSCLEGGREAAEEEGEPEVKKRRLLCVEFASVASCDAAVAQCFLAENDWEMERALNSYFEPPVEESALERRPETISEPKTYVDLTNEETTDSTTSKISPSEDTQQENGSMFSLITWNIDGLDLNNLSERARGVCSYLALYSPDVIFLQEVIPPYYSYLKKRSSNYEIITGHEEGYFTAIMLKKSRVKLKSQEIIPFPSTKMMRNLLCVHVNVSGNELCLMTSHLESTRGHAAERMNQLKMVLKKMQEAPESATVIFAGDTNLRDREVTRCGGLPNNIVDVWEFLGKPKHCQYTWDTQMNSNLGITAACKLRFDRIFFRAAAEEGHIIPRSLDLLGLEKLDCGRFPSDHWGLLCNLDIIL
Procedure, shortened: (§4)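 The substrate was the 18-mer single-stranded TY18 oligo, α32P-cordycepin-3′-labeled, at 1 nM, with 25 pM recombinant human Tdp2. Products were run on 16% denaturing PAGE.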

[9] = biological target: T2, Tyrosyl-DNA phosphodiesterase 2 (Homo sapiens) (UniProt O95551); assay: as §3; procedure, shortened: as §4
T2 sequence (whole entry): T1 sequence (O95551 whole entry)

[10] = test system: UACC-62; assay: Cytotoxicity against human UACC62 cells after 48 hrs by SRB assay; format: functional; settings: for GI50: UACC-62, 48 h; procedure, shortened: as §1
[11] = biological target: T3, DNA topoisomerase 1 (Homo sapiens) (UniProt P11387); assay: Inhibition of recombinant Top1 (unknown origin) assessed as increase in [32P]-DNA breaks at 0.1 to 100 uM after 20 mins by PAGE analysis
T3 sequence (whole entry): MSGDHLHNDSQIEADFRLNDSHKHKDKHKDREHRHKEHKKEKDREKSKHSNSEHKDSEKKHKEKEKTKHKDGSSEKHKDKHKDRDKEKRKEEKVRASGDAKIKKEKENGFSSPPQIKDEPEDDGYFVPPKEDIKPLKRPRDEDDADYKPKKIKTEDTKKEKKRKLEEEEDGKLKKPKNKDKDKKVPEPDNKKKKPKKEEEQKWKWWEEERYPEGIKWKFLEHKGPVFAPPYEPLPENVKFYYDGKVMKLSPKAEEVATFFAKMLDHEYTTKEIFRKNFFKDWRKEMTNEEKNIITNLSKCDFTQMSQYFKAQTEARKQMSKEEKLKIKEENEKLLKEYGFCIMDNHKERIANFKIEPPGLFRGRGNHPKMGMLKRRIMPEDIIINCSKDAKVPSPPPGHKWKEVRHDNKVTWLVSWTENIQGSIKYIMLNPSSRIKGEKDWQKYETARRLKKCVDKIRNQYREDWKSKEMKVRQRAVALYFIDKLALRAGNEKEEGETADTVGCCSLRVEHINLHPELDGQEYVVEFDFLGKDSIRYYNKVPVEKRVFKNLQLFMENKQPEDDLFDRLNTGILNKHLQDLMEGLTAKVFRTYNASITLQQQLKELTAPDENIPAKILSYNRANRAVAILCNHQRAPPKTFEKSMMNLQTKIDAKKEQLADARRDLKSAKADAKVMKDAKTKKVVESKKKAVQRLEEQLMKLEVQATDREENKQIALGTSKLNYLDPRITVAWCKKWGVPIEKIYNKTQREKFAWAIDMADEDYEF
Procedure, shortened: (§5)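 The substrate was a 3′-32P 117-bp oligonucleotide holding Top1 cleavage sites, at about 2 nM, with recombinant Top1. Compounds were tested at 0.1, 1.0, 10 and 100 μM. Reactions were stopped with 0.5% SDS and run on 20% denaturing PAGE.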

[12] = test system: CCRF-CEM; assay: Induction of DNA damage in human CCRF-CEM cells assessed as formation of gamma-H2AX foci at 100 to 1000 nM after 2 hrs by DAPI staining-based confocal microscopy; format: functional, cell-based; procedure, shortened: as §2
[13] = biological target: T3, DNA topoisomerase 1 (Homo sapiens); assay: Inhibition of recombinant Top1 (unknown origin) assessed as increase in [32P]-DNA breaks after 20 mins by PAGE analysis; procedure, shortened: as §5
[14] = biological target: T3, DNA topoisomerase 1 (Homo sapiens); assay: Inhibition of recombinant Top1 (unknown origin) assessed as increase in [32P]-DNA breaks at 1 uM after 20 mins by PAGE analysis; procedure, shortened: as §5
[15] = biological target: T3, DNA topoisomerase 1 (Homo sapiens); assay: Poison activity at recombinant Top1 (unknown origin) assessed as inhibition of [32P]-DNA religation in drug-DNA-Top1 ternary complex at 0.1 to 10 uM after 20 mins by PAGE analysis; procedure, shortened: as §5
[16] = biological target: T3, DNA topoisomerase 1 (Homo sapiens); assay: Suppressor activity at recombinant Top1 (unknown origin) assessed as decrease in [32P]-DNA breaks at 100 uM after 20 mins by PAGE analysis; procedure, shortened: as §5

SMILES | GI50 [1] | GI50 [2] | IC50 [3] | inhibition [3] | GI50 [4] | GI50 [5] | GI50 [6] | Activity [7] | IC50 [8] | inhibition [9] | GI50 [10] | inhibition [11] | Activity [12] | inhibition [13] | other results
COc1cnc2c(c1)C(=O)c1c-2n(CCCNC(C)C)c(=O)c2cc([N+](=O)[O-])ccc12 | 39 nM | 85 nM | 12000 to 37000 nM | Dose-dependent effect | 82 nM | 12 nM | 51 nM | Non-Toxic | 37000 to 111000 nM | Dose-dependent effect | 19 nM | Active | Active |  | 
CC[C@@]1(O)C(=O)OCc2c1cc1n(c2=O)Cc2cc3ccccc3nc2-1 [CAMPTOTHECIN] |  | < 10 nM |  |  |  | 13 nM | < 10 nM | Non-Toxic |  |  | < 10 nM |  | Active |  | 
COc1cnc2c(c1)C(=O)c1c-2n(CCCNCCN2CCOCC2)c(=O)c2cc([N+](=O)[O-])ccc12 | 80 nM | 150 nM | 12000 to 37000 nM | Dose-dependent effect | 315 nM | 32 nM | 311 nM |  | 37000 to 111000 nM | Dose-dependent effect | 44 nM | Active |  |  | 
COc1cnc2c(c1)C(=O)c1c-2n(CCCN2CCCC2)c(=O)c2cc([N+](=O)[O-])ccc12 | 36 nM | < 10 nM | 1000 to 12000 nM | Dose-dependent effect | 59 nM | < 10 nM | 31 nM |  | 37000 to 111000 nM | Dose-dependent effect | 15 nM |  |  | Active | 
COc1cc2c3c(n(CCCNCCO)c(=O)c2cc1OC)-c1cc2c(cc1C3=O)OCO2 [LMP-744] |  |  | 12000 to 111000 nM |  |  |  | 40 nM |  | 1000 to 12000 nM |  |  |  |  |  | inhibition [14]: Active
COc1cnc2c(c1)C(=O)c1c-2n(CCCN2CCN(C)CC2)c(=O)c2cc([N+](=O)[O-])ccc12 | 214 nM | 81 nM | 12000 to 37000 nM | Dose-dependent effect | 171 nM | 16 nM | 191 nM |  | 12000 to 37000 nM | Dose-dependent effect | 183 nM |  |  | Active | 
COc1cnc2c(c1)C(=O)c1c-2n(CCCBr)c(=O)c2cc([N+](=O)[O-])ccc12 | 269 nM | 58 nM | 12000 to 37000 nM | Dose-dependent effect | 248 nM | 46 nM | 279 nM |  | 37000 to 111000 nM | Dose-dependent effect | 82 nM |  |  | Active | 
CNCCCn1c2c(c3ccc([N+](=O)[O-])cc3c1=O)C(=O)c1cc(OC)cnc1-2 | 46 nM | 30 nM | 1000 to 12000 nM | Dose-dependent effect | 174 nM | 1060 nM | 51 nM |  | 37000 to 111000 nM | Dose-dependent effect | 20 nM |  |  | Active | 
COc1cnc2c(c1)C(=O)c1c-2n(CCCNC2=NCCS2)c(=O)c2cc([N+](=O)[O-])ccc12 | < 10 nM | 14 nM | 1000 to 12000 nM | Dose-dependent effect | 137 nM | < 10 nM | 36 nM | Non-Toxic | 12000 to 37000 nM | Dose-dependent effect | < 10 nM | Active | Active |  | Activity [15]: Active; Activity [16]: Active
COc1cnc2c(c1)C(=O)c1c-2n(CCCN2CCN(CCO)CC2)c(=O)c2cc([N+](=O)[O-])ccc12 |  | 2760 nM | > 111000 nM | Dose-dependent effect | 1460 nM | 142 nM | 1700 nM |  | > 111000 nM | Dose-dependent effect | 1220 nM |  |  | Active | 
CCNCCCn1c2c(c3ccc([N+](=O)[O-])cc3c1=O)C(=O)c1cc(OC)cnc1-2 | 53 nM | 107 nM | 1000 to 12000 nM | Dose-dependent effect | 62 nM | 19 nM | 70 nM | Non-Toxic | 37000 to 111000 nM | Dose-dependent effect | 27 nM | Active | Active |  | 
COc1cnc2c(c1)C(=O)c1c-2n(CCCN2CCC(N)CC2)c(=O)c2cc([N+](=O)[O-])ccc12 |  |  | 1000 to 12000 nM | Dose-dependent effect |  |  |  | Non-Toxic | 1000 to 12000 nM | Dose-dependent effect |  |  | Active | Active | Activity [1]: inactive; Activity [2]: inactive; Activity [4]: inactive; Activity [5]: inactive; Activity [6]: inactive; Activity [10]: inactive
COc1cnc2c(c1)C(=O)c1c-2n(CCCN2CCNCC2)c(=O)c2cc([N+](=O)[O-])ccc12 | 230 nM | 65 nM | 12000 to 37000 nM | Dose-dependent effect | 1190 nM | 36 nM | 355 nM |  | 37000 to 111000 nM | Dose-dependent effect | 175 nM |  |  | Active | 
